Measurements: paper PMC4929832 (Nature, 2016)

Experiments:
BRK = BRK (Homo sapiens, UniProt Q13882); assay: kinase panel; format: biochemical
KDR = KDR (Homo sapiens, UniProt P35968); assay: kinase panel; format: biochemical
MEK2 = MEK2 (Homo sapiens, UniProt P36507); assay: kinase panel; format: biochemical
Adenosine 2A receptor = Adenosine 2A receptor (Homo sapiens, UniProt P29274); assay: Adenosine 2A receptor binding assay
TBK1 = TBK1 (Homo sapiens, UniProt Q9UHD2); assay: kinase panel; format: biochemical
CLK2 = CLK2 (Homo sapiens, UniProt P49760); assay: kinase panel; format: biochemical
AKT2 = AKT2 (Homo sapiens, UniProt P31751); assay: kinase panel; format: biochemical
FLT-4 = FLT-4 (Homo sapiens, UniProt P35916); assay: kinase panel; format: biochemical
TAK1-TAB1 = TAK1-TAB1 (Homo sapiens, UniProt O43318); assay: kinase panel; format: biochemical
PKC-ZETA = PKC-ZETA (Homo sapiens, UniProt Q05513); assay: kinase panel; format: biochemical
Sequence of PKC-ZETA (Q05513 whole entry): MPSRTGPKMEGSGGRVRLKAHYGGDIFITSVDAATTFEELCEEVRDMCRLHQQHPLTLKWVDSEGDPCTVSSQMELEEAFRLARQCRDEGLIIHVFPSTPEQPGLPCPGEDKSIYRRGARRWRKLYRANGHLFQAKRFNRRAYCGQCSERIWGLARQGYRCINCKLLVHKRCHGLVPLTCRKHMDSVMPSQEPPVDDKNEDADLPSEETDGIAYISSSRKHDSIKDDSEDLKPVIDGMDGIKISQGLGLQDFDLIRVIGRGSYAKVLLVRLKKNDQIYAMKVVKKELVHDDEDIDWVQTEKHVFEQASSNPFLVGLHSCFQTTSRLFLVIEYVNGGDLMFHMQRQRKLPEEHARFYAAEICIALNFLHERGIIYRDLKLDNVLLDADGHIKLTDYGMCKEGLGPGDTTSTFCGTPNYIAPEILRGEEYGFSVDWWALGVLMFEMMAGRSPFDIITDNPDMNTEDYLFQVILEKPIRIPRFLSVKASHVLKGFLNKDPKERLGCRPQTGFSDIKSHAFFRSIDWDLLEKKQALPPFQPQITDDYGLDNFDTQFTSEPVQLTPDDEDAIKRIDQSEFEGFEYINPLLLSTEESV

FGFR4 = FGFR4 (Homo sapiens, UniProt P22455); assay: kinase panel; format: biochemical
H1975 cells = assay: Proliferation assay; format: cell-based
How it was run: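 Cells were maintained in 10% FBS/RPMI with penicillin/streptomycin and plated at 500 cells/well in 10% FBS RPMI. Serially diluted test compound was pin-transferred. Viability was read after 3 days by CellTiter-Glo luminescence and normalized to 0.1% DMSO-treated cells and empty wells. EC50 was obtained by non-linear regression curve fitting.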

SRC = SRC (Homo sapiens, UniProt P12931); assay: kinase panel; format: biochemical
BMX = BMX (Homo sapiens, UniProt P51813); assay: kinase panel; format: biochemical
PRKX = PRKX (Homo sapiens, UniProt P51817); assay: kinase panel; format: biochemical
EPH-A2 = EPH-A2 (Homo sapiens, UniProt P29317); assay: kinase panel; format: biochemical
MST3 = MST3 (Homo sapiens, UniProt Q9Y6E0); assay: kinase panel; format: biochemical
BRAF = BRAF (Homo sapiens, UniProt P15056); assay: kinase panel; format: biochemical
SGK2 = SGK2 (Homo sapiens, UniProt Q9HBY8); assay: kinase panel; format: biochemical
SGK1 = SGK1 (Homo sapiens, UniProt O00141); assay: kinase panel; format: biochemical
SRPK1 = SRPK1 (Homo sapiens, UniProt Q96SB4); assay: kinase panel; format: biochemical
AURORA-C = AURORA-C (Homo sapiens, UniProt Q9UQB9); assay: kinase panel; format: biochemical
Sequence of AURORA-C (Q9UQB9 whole entry): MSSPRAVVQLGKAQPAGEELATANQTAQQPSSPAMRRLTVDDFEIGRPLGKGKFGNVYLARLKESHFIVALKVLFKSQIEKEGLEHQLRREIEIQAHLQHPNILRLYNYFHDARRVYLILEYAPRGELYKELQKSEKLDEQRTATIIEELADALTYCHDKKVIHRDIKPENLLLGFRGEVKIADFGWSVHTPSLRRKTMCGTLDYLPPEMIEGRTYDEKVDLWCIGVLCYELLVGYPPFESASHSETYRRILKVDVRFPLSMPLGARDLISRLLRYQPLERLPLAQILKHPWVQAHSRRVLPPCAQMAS

CDK1 = CDK1 (Homo sapiens, UniProt P06493); assay: kinase panel; format: biochemical
PPARgamma Receptor = PPARgamma Receptor (Homo sapiens, UniProt P37231); assay: PPARgamma Receptor antagonist assay; format: cell-based
CAMK1A = CAMK1A (Homo sapiens, UniProt Q14012); assay: kinase panel; format: biochemical
FER = FER (Homo sapiens, UniProt P16591); assay: kinase panel; format: biochemical
MAP4K2 = MAP4K2 (Homo sapiens, UniProt Q12851); assay: kinase panel; format: biochemical
Sequence of MAP4K2 (Q12851 whole entry): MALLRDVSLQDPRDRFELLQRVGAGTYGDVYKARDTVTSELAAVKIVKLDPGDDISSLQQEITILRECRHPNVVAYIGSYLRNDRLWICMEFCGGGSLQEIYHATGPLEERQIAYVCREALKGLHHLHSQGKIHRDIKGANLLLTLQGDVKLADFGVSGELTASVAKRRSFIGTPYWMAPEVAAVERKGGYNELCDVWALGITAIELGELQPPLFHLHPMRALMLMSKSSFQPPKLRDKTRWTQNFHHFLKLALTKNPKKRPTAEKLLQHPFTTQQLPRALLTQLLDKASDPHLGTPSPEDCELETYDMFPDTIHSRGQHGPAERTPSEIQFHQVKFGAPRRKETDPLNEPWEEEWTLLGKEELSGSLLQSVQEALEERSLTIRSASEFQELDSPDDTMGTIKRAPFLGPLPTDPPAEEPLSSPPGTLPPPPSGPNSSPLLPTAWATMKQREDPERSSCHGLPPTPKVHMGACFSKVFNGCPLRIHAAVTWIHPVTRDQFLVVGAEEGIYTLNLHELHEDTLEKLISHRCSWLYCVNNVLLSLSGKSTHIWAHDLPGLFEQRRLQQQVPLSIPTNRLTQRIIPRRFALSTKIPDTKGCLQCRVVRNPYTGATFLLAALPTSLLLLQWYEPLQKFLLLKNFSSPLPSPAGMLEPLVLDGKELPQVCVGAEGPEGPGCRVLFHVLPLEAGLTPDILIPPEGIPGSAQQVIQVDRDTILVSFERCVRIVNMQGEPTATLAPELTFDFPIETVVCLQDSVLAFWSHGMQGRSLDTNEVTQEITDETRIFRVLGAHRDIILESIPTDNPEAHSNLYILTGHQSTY

Alpha1A adrenergic = Alpha1A adrenergic (Homo sapiens, UniProt P35348); assay: Alpha1A adrenergic calcium flux assay; format: cell-based
Progesterone Receptor [1] = biological target: T1, Progesterone Receptor (Homo sapiens, UniProt P06401); assay: Progesterone Receptor agonist assay; format: cell-based
T1 sequence (P06401 whole entry, species assumed): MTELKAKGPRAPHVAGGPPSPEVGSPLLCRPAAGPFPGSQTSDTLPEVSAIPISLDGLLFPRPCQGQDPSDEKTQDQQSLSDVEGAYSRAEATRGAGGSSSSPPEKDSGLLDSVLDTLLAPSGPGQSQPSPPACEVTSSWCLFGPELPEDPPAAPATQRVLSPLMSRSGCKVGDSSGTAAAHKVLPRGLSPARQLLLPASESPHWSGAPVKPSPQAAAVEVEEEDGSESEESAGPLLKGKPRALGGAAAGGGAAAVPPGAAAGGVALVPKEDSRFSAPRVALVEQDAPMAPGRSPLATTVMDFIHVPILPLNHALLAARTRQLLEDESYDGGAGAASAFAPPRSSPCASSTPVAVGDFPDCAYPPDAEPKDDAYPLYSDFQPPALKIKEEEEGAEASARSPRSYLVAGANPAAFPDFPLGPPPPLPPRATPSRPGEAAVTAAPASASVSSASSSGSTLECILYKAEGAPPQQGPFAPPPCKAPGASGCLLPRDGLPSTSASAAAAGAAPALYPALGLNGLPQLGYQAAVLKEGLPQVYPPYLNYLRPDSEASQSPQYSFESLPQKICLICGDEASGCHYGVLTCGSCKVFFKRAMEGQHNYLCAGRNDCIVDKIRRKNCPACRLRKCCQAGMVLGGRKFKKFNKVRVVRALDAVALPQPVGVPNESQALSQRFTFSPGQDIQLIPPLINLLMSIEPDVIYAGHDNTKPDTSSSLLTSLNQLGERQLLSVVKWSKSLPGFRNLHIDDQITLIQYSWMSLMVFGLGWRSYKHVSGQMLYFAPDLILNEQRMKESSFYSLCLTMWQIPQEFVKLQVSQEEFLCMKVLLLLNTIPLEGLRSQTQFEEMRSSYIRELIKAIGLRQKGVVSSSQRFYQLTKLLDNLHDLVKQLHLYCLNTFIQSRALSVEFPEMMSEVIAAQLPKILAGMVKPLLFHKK

MET = MET (Homo sapiens, UniProt P08581); assay: kinase panel; format: biochemical
TNIK = TNIK (Homo sapiens, UniProt Q9UKE5); assay: kinase panel; format: biochemical
RIPK2 = RIPK2 (Homo sapiens, UniProt O43353); assay: kinase panel; format: biochemical
Phosphodiesterase 4D = Phosphodiesterase 4D (Homo sapiens, UniProt Q08499); assay: Phosphodiesterase 4D assay; format: biochemical
Muscarinic M1 receptor = Muscarinic M1 receptor (Homo sapiens, UniProt P11229); assay: Muscarinic M1 receptor assay; format: binding
Sequence of Muscarinic M1 receptor (P11229 whole entry): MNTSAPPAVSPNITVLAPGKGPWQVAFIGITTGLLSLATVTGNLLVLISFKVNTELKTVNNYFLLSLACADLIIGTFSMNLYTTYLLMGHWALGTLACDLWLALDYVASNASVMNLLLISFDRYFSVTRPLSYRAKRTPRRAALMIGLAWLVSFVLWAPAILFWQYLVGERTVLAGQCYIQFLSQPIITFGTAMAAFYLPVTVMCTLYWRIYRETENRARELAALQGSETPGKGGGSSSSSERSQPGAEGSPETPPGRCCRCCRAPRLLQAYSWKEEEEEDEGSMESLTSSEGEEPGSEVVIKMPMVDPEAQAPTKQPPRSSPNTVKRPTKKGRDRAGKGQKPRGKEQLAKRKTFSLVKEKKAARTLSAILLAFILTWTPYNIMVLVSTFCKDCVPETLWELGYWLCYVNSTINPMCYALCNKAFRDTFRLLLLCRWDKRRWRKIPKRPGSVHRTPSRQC

HCK = HCK (Homo sapiens, UniProt P08631); assay: kinase panel; format: biochemical
TYK2 = TYK2 (Homo sapiens, UniProt P29597); assay: kinase panel; format: biochemical
CDK2-CYCLINE = CDK2-CYCLINE (Homo sapiens, UniProt P24941); assay: kinase panel; format: biochemical
TRKA = TRKA (Homo sapiens, UniProt P04629); assay: kinase panel; format: biochemical
Progesterone Receptor [2] = biological target: T1, Progesterone Receptor; assay: Progesterone Receptor antagonist assay; format: cell-based
PDGFR-ALPHA = PDGFR-ALPHA (Homo sapiens, UniProt P16234); assay: kinase panel; format: biochemical
Sequence of PDGFR-ALPHA (P16234 24-1089): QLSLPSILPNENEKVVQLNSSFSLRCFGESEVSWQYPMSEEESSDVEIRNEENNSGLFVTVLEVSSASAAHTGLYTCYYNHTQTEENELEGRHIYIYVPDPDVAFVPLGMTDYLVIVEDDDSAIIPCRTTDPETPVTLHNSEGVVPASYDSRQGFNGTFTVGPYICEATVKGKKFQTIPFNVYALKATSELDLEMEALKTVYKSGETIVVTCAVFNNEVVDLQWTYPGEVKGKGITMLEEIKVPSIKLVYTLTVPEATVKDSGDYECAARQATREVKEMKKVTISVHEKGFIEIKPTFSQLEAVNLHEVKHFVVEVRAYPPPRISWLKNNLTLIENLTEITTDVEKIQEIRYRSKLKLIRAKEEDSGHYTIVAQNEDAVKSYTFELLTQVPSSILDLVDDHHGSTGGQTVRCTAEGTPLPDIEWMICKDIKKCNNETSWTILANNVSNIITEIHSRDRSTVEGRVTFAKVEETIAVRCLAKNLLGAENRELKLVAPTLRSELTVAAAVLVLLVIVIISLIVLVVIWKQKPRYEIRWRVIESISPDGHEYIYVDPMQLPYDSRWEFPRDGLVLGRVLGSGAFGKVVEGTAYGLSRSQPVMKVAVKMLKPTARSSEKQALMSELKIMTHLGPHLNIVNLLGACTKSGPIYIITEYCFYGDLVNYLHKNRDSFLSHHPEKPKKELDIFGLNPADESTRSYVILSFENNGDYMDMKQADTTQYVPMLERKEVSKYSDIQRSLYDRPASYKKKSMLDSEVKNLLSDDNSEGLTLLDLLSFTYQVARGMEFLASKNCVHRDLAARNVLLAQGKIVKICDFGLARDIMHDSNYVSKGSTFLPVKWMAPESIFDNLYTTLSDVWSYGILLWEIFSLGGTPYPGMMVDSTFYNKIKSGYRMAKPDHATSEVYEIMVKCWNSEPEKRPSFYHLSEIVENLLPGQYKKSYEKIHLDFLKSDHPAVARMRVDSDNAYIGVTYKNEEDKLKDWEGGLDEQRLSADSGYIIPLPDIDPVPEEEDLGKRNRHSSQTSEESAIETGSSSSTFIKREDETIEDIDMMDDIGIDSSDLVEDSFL

IKK-EPSILON = IKK-EPSILON (Homo sapiens, UniProt Q14164); assay: kinase panel; format: biochemical
[3] = biological target: Melanocortin MC3 receptor (Homo sapiens, UniProt P41968); assay: Melanocortin MC3 receptor binding assay

Sequence of Adenosine 2A receptor (P29274 whole entry): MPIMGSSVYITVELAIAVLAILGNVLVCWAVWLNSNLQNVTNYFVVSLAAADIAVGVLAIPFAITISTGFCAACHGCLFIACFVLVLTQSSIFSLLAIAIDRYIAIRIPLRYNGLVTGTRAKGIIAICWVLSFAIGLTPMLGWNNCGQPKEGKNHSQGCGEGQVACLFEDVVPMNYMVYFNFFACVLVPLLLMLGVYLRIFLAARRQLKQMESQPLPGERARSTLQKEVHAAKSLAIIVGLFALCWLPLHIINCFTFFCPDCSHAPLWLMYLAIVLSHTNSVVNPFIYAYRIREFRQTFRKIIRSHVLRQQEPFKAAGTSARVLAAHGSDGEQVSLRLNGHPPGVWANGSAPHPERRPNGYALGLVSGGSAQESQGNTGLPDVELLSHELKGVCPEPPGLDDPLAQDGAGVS
Sequence of BRK (Q13882 whole entry): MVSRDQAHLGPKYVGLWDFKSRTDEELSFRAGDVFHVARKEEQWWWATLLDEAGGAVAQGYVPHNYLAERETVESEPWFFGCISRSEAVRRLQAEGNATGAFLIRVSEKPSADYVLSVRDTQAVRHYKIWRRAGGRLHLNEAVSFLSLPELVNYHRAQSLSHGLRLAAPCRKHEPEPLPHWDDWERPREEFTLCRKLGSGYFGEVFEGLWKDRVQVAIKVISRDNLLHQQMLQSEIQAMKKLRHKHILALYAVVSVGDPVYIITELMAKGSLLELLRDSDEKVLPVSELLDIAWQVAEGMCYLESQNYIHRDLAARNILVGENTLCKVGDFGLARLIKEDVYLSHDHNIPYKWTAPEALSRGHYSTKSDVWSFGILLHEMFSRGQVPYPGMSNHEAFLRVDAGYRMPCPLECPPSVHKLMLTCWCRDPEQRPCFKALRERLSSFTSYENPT

For `O=C(Nc1nccs1)C(c1cc(F)ccc1O)N1Cc2ccccc2C1=O` (stereo not shown) [EAI045, 2-(5-fluoro-2-hydroxyphenyl)-2-(1-oxo-2,3-dihydro-1H-isoindol-2-yl)-N-(1,3-thiazol-2-yl)acetamide], the inhibition at 1 µM (BRK) was 0%, the inhibition at 1 µM (KDR) was 0% and the inhibition at 1 µM (MEK2) was 0%. It also gave an IC50 (Adenosine 2A receptor) greater than 30 µM, an inhibition at 1 µM (TBK1) of 3% and an inhibition at 1 µM (CLK2) of 1%. For the same molecule, the inhibition at 1 µM (AKT2) was 0%, the inhibition at 1 µM (FLT-4) was 1% and the inhibition at 1 µM (TAK1-TAB1) was 0%. The inhibition at 1 µM (PKC-ZETA) was 0%, the inhibition at 1 µM (FGFR4) was 0% and the anti-proliferative effect (H1975 cells; H1975, concentrations as high as 10 μM) was “no anti-proliferative effect”. It also gave an EC50 (H1975 cells; Homo sapiens, NCI-H1975, 72 h, read-out: EC50 Proliferation) greater than 10 µM, an inhibition at 1 µM (SRC) of 0% and an inhibition at 1 µM (BMX) of 1%. The inhibition at 1 µM (PRKX) was 3%, the inhibition at 1 µM (EPH-A2) was 7% and the inhibition at 1 µM (MST3) was 0%. It also gave an inhibition at 1 µM (BRAF) of 0%, an inhibition at 1 µM (SGK2) of 0% and an inhibition at 1 µM (SGK1) of 6%. It also gave an inhibition at 1 µM (SRPK1) of 0%, an inhibition at 1 µM (AURORA-C) of 0% and an inhibition at 1 µM (CDK1) of 2%. For the same molecule, the IC50 (PPARgamma Receptor) was greater than 30 µM, the inhibition at 1 µM (CAMK1A) was 0% and the inhibition at 1 µM (FER) was 4%. It also gave an inhibition at 1 µM (MAP4K2) of 0%, an IC50 (Alpha1A adrenergic) greater than 30 µM and an IC50 (Progesterone Receptor [1]) greater than 30 µM. For the same molecule, the inhibition at 1 µM (MET) was 0%, the inhibition at 1 µM (TNIK) was 0% and the inhibition at 1 µM (RIPK2) was 0%. The IC50 (Phosphodiesterase 4D) was greater than 30 µM, the IC50 (Muscarinic M1 receptor) was greater than 30 µM and the inhibition at 1 µM (HCK) was 0%. It also gave an inhibition at 1 µM (TYK2) of 0%, an inhibition at 1 µM (CDK2-CYCLINE) of 0% and an inhibition at 1 µM (TRKA) of 0%. For the same molecule, the IC50 (Progesterone Receptor [2]) was greater than 30 µM, the inhibition at 1 µM (PDGFR-ALPHA) was 0% and the inhibition at 1 µM (IKK-EPSILON) was 0%. The IC50 [3] was greater than 30 µM.
